We go through six compounds from ChEMBL document CHEMBL1140036, “Novel glucagon receptor antagonists with improved selectivity over the glucose-dependent insulinotropic polypeptide receptor” (J Med Chem, 2008).

As a reminder, the half-life is the time needed for the level to fall by half in the phase considered. As a reminder, the IC50 is the concentration at which inhibition is half-maximal. Low values mean greater potency, high ones weaker potency. For orientation: bioavailability means the share of a dose that reaches the circulation, judged against a reference dose that is usually intravenous.

Glucagon receptor, sequence (P47871 whole entry): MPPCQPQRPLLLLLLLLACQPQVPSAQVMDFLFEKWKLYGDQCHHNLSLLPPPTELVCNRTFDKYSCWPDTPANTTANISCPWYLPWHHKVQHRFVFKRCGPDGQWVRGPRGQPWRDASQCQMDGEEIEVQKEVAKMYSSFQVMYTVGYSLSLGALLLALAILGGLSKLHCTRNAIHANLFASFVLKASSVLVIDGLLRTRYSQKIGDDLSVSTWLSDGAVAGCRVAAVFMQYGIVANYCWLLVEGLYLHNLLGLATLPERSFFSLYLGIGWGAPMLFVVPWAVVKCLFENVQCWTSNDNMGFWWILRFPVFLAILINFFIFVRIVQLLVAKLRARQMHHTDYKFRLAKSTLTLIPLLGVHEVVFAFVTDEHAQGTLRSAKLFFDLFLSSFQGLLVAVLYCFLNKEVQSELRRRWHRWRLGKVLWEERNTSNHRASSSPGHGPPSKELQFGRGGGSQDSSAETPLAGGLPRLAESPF

Tested on in one data set: not listed separately
Put plainly: Half life in Sprague-Dawley rat at 2 mg/kg, iv. The following applies: in vivo. Also on record: dose 2 mg/kg, route intravenous. The data set is classed as ADME, organism-based. The gist of the method: (§1)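 Fasted male Sprague-Dawley rats (~200 g) were given 2 mg/kg iv or 4 mg/kg po. Vehicle: 5% ethanol, 20% propylene glycol, 10% hydroxypropyl-β-cyclodextrin in phosphate buffer pH 7.5-8.0. EDTA blood was taken by heart puncture under CO2 at 5-360 min (iv) or 15-360 min (po). Plasma was analysed by HTLC-MS/MS, with noncompartmental PK analysis.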
With `CC(C)(C)[C@H]1CC[C@H](N(Cc2ccc(C(=O)NC[C@@H](O)C(=O)O)cc2)C(=O)Nc2cc(C(F)(F)F)cc(C(F)(F)F)c2)CC1`, the half-life worked out at 41 min.

With `CS(=O)(=O)c1cc(NC(=O)N(Cc2ccc(C(=O)NC[C@@H](O)C(=O)O)cc2)c2ccc(C3=CCCCC3)cc2)ccc1OC(F)(F)F`, the half-life turned out to be 55 min.

`O=C(NC[C@@H](O)C(=O)O)c1ccc(CN(C(=O)Nc2cc(Br)cc(C(F)(F)F)c2)c2ccc(C3=CCCCC3)cc2)cc1` came in with a half-life of 46 min.

`COc1cc(NC(=O)N(Cc2ccc(C(=O)NC[C@@H](O)C(=O)O)cc2)c2ccc(C3=CCCCC3)cc2)cc(C(F)(F)F)c1` came in with a half-life of 53 min.

`CSc1cccc(NC(=O)N(Cc2ccc(C(=O)NC[C@@H](O)C(=O)O)cc2)c2ccc(C3CCCCC3)cc2)c1` displayed a half-life of 43 min.

As to `O=C(NC[C@@H](O)C(=O)O)c1ccc(CN(C(=O)Nc2cccc(Br)c2)c2ccc(C3CCCCC3)cc2)cc1`, the half-life amounted to 72 min.

The next data set has as its target Glucagon receptor (Homo sapiens, UniProt P47871). Put plainly: Binding affinity to human cloned GluR expressed in BHK cells. The class given is cell-based.
Conditions: not given
Summed up: (§2)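 Competitive binding on purified plasma membranes from BHK cells expressing the cloned human receptor (glucagon, GIP or GLP-1 receptor). The glucagon receptor protocol follows earlier published work, and the GIP and GLP-1 assays were done the same way.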
Regarding `CC(C)(C)[C@H]1CC[C@H](N(Cc2ccc(C(=O)NC[C@@H](O)C(=O)O)cc2)C(=O)Nc2cc(C(F)(F)F)cc(C(F)(F)F)c2)CC1`, the IC50 stood at 8 nM. This lies in the single-digit nanomolar range.

Turning to `CS(=O)(=O)c1cc(NC(=O)N(Cc2ccc(C(=O)NC[C@@H](O)C(=O)O)cc2)c2ccc(C3=CCCCC3)cc2)ccc1OC(F)(F)F`, the IC50 was 5 nM.

For `O=C(NC[C@@H](O)C(=O)O)c1ccc(CN(C(=O)Nc2cc(Br)cc(C(F)(F)F)c2)c2ccc(C3=CCCCC3)cc2)cc1`, the IC50 is 7 nM.

Consider `COc1cc(NC(=O)N(Cc2ccc(C(=O)NC[C@@H](O)C(=O)O)cc2)c2ccc(C3=CCCCC3)cc2)cc(C(F)(F)F)c1`, for which the IC50 is 14 nM.

In the case of `CSc1cccc(NC(=O)N(Cc2ccc(C(=O)NC[C@@H](O)C(=O)O)cc2)c2ccc(C3CCCCC3)cc2)c1`, the IC50 was 9 nM.

`O=C(NC[C@@H](O)C(=O)O)c1ccc(CN(C(=O)Nc2cccc(Br)c2)c2ccc(C3CCCCC3)cc2)cc1`: the IC50 is 8 nM.

Another data set deals with T1, Gastric inhibitory polypeptide receptor (Homo sapiens, UniProt P48546).
T1 sequence (P48546 whole entry): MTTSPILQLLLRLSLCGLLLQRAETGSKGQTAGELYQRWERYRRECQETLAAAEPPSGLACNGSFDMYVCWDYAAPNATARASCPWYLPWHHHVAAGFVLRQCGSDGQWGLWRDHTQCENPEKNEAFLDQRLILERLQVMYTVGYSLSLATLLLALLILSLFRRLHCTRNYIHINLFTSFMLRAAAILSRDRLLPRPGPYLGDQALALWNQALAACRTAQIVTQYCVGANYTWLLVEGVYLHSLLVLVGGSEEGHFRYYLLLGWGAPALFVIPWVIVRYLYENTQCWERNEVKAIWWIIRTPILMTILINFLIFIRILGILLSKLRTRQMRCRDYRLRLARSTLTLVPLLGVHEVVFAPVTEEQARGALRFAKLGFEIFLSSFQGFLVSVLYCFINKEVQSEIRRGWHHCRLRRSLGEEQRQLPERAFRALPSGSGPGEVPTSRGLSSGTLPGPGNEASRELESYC
The experiment in a line: Binding affinity to human cloned GIPR expressed in BHK cells.
Conditions: not given
The data set is classed as cell-based. Summed up:
as §2
Take `CC(C)(C)[C@H]1CC[C@H](N(Cc2ccc(C(=O)NC[C@@H](O)C(=O)O)cc2)C(=O)Nc2cc(C(F)(F)F)cc(C(F)(F)F)c2)CC1`: the IC50 amounted to 87 nM.

On to `CS(=O)(=O)c1cc(NC(=O)N(Cc2ccc(C(=O)NC[C@@H](O)C(=O)O)cc2)c2ccc(C3=CCCCC3)cc2)ccc1OC(F)(F)F`, for which the concentration for half-maximal inhibition (IC50) is 497 nM. This IC50 lies about 5.7-fold higher than the previous one.

Turning to `O=C(NC[C@@H](O)C(=O)O)c1ccc(CN(C(=O)Nc2cc(Br)cc(C(F)(F)F)c2)c2ccc(C3=CCCCC3)cc2)cc1`, the IC50 came out at 380 nM.

As for `COc1cc(NC(=O)N(Cc2ccc(C(=O)NC[C@@H](O)C(=O)O)cc2)c2ccc(C3=CCCCC3)cc2)cc(C(F)(F)F)c1`, the IC50 turned out to be 279 nM.

The compound `CSc1cccc(NC(=O)N(Cc2ccc(C(=O)NC[C@@H](O)C(=O)O)cc2)c2ccc(C3CCCCC3)cc2)c1` registered an IC50 of 411 nM.

For the compound `O=C(NC[C@@H](O)C(=O)O)c1ccc(CN(C(=O)Nc2cccc(Br)c2)c2ccc(C3CCCCC3)cc2)cc1`, the IC50 worked out at 216 nM.

Tested on in the next data set: not listed separately
The experiment in a line: Oral bioavailability in Sprague-Dawley rat at 4 mg/kg. The data set is classed as ADME, organism-based. The conditions noted are these: in vivo. Summed up:
as §1
In turn, `CC(C)(C)[C@H]1CC[C@H](N(Cc2ccc(C(=O)NC[C@@H](O)C(=O)O)cc2)C(=O)Nc2cc(C(F)(F)F)cc(C(F)(F)F)c2)CC1` returned a bioavailability of 11%.

The compound `CS(=O)(=O)c1cc(NC(=O)N(Cc2ccc(C(=O)NC[C@@H](O)C(=O)O)cc2)c2ccc(C3=CCCCC3)cc2)ccc1OC(F)(F)F` yielded a bioavailability of 10%.

`O=C(NC[C@@H](O)C(=O)O)c1ccc(CN(C(=O)Nc2cc(Br)cc(C(F)(F)F)c2)c2ccc(C3=CCCCC3)cc2)cc1` yielded a bioavailability of 14%.

For `COc1cc(NC(=O)N(Cc2ccc(C(=O)NC[C@@H](O)C(=O)O)cc2)c2ccc(C3=CCCCC3)cc2)cc(C(F)(F)F)c1`, the bioavailability was 7%.

Regarding `CSc1cccc(NC(=O)N(Cc2ccc(C(=O)NC[C@@H](O)C(=O)O)cc2)c2ccc(C3CCCCC3)cc2)c1`, the bioavailability amounted to 8%.

For the compound `O=C(NC[C@@H](O)C(=O)O)c1ccc(CN(C(=O)Nc2cccc(Br)c2)c2ccc(C3CCCCC3)cc2)cc1`, the bioavailability is 21%.

The target in a further data set is Glucagon-like peptide 1 receptor (Homo sapiens, UniProt P43220). Put plainly: Binding affinity to human cloned GLP1R expressed in BHK cells. The data set is classed as cell-based.
Glucagon-like peptide 1 receptor, sequence (P43220 whole entry): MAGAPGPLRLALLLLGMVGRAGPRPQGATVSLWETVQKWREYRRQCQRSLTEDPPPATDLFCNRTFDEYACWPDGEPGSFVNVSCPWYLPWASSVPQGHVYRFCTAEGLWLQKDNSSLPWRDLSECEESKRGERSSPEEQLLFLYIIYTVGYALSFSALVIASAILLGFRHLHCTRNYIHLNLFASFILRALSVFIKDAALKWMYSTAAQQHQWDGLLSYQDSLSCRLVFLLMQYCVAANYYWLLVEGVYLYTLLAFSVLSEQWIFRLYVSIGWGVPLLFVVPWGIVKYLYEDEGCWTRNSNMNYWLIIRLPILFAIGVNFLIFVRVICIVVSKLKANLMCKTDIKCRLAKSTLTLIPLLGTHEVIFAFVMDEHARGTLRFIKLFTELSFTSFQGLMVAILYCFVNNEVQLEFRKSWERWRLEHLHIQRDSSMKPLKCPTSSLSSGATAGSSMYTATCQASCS
Conditions: not given
Summed up:
as §2
As for `CC(C)(C)[C@H]1CC[C@H](N(Cc2ccc(C(=O)NC[C@@H](O)C(=O)O)cc2)C(=O)Nc2cc(C(F)(F)F)cc(C(F)(F)F)c2)CC1`, the IC50 was 7730 nM. That is a single-digit micromolar value.
